# Compound activity deposited in PubChem BioAssay by several laboratories.
# An excerpt weighted towards active compounds, which were near 2.1% of everything screened.
# STAT3 blocker: inhibitors of IL-6 induced STAT3 signaling; AID 862; hit rate 0.89% among 190,000; inhibition, % at 5.5 µM; U3A cells, IL-6 STAT3-luciferase reporter, luminescence; host cell line lacks STAT1;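 active means inhibition above the mean inhibition across all screened compounds plus 3 SD, cut at about 44% in these data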;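 further: 0% = DMSO only wells and 100% = 100 µM nifuroxazide control wells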
# STAT3 act: activators of IL-6 induced STAT3 signaling; U3A cells, IL-6 STAT3-luciferase reporter, luminescence; 100% = signal with IL-6 EC80 alone; activation (% of control), % at 5.6 µM; hit rate 0.91% among 190,000; AID 871;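 active means activation above the screen-wide mean of compound activation plus 3 SD, cut at about 130% in these data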;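 further: 0% = background luminescence of wells with medium and substrate only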
#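 Material: STAT1-lacking human U3A cells, STAT3 luciferase reporter | Benchmarks: IL-6-only wells as 100% reference | Probe or stimulus: IL-6 (33 ng/mL) | Timing: Compound 1 h, then IL-6 6 h at 37 °C | Detection: Luminescence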
# TNF necrop inh: blocks TNF-alpha induced death of Jurkat FADD-/- cells; hit rate 0.068% among 220,000; activation (protection from cell death), % at 10 µM; Jurkat FADD-/- TNF necroptosis rescue, ATP luminescence, 24 h; 0 = TNF only, 100 = no-TNF cells;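 active means activation, meaning protection from cell death, of at least 50% relative to plate controls; inactive means activation below 50%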;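 further: necroptosis triggered by 40 ng/mL TNF-alpha added together with compound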
# zVAD death inh: blocks zVAD induced death of L929 cells. AID 1377. viability rescue, % at 10 µM. L929 zVAD necroptosis rescue, ATP luminescence, 24 h; with zVAD 60 µM. hit rate 0.38% among 220,000;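 active means activation, scaled between plate controls, above about 75%, limit read from the data; inactive means activation under that limit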;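 further: 0% = zVAD with DMSO and 100% = DMSO alone without zVAD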
# STAT1 blocker: inhibitors of IFN-gamma induced STAT1 signaling. NIH 3T3 STAT1-luciferase reporter, luminescence. hit rate 0.35% among 200,000. inhibition, % at 5.5 µM;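 active means inhibition above a set limit, the mean inhibition across all tested compounds plus 3 SD, cut at about 34% in these data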;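 further: 0% = IFN-gamma with DMSO and 100% = IFN-gamma with 300 µM nifuroxazide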
# Active calls of the source: *; . = no result given.
SMILES,STAT3 blocker,STAT3 act,TNF necrop inh,zVAD death inh,STAT1 blocker
O=S(=O)(C/C(=C/CO)S(=O)(=O)c1ccccc1)c1ccccc1,47.7*,61.6,-9.2,6.0,-174.6
Cc1cc(C(=O)CSc2nc3ccccc3c(=O)[nH]2)c(C)n1CC1CCCO1 (centres undefined),19.9,85.3,0.0,0.2,-15.8
COc1cccc2[nH]c3c(N4CCN(Cc5ccc6c(c5)OCO6)CC4)ncnc3c12,18.3,87.7,-1.7,0.4,-4.0
COc1ccc(C)cc1-n1nnnc1SC/C(O)=C(\C#N)c1nc2ccccc2[nH]1,-10.2,111.8,-0.2,0.6,6.1
COc1ccc(C2CC(c3c(O)cc(C)oc3=O)=NCCS2)c(OC)c1 (centres undefined),-66.4,163.8*,-21.3,-2.2,-38.2
Cc1cccnc1NC(=S)NC(=O)c1cccs1,-49.5,153.9*,-5.0,-0.2,-81.7
CCc1nnc(N2C(=O)c3cccc4cccc(c34)C2=O)s1,-40.9,135.0*,-0.9,-0.5,3.0
COc1ccc(-c2csc(NC(=O)c3nc(-c4ccccc4)oc3C)n2)cc1,20.4,91.9,-3.4,0.2,-1.6
O=C(O)C(=O)/C(=C\c1ccccc1)c1ccc2ccccc2n1,-82.4,168.8*,-0.6,0.1,-47.9
O=C(/C=C/c1cccs1)Nc1ccc(Br)cn1,-38.7,133.0*,-7.1,1.9,-86.4
CCOc1ccc2nc(NC(=O)c3ccccn3)sc2c1,.,.,-14.5,8.3,.
CC1CCc2cc(F)cc3c(=O)c(C(=O)O)cn1c23 (centres undefined),7.5,95.5,0.5,0.7,-0.7
COc1cc2c(cc1NC(=O)C1CCCO1)oc1ccccc12 (centres undefined),-76.5,166.3*,2.9,1.1,-51.0
CCc1ccc(-c2cn3nc(C)c(C)nc3n2)cc1,110.5*,11.7,-3.2,5.5,85.1*
CCOC(=O)C1(Cc2ccc(Cl)cc2)CCN(C(=O)c2cc(C)nc(C)n2)CC1,13.0,92.9,-0.1,-0.3,2.3
O=c1cc(-c2ccccc2)nc2nc(-c3ccccc3)[nH]n12,-66.6,158.5*,-14.8,0.8,-60.7
CCOC(=O)c1ccc(-c2ccc(/C=C(\C#N)C(=O)NCC3CCCO3)o2)cc1 (centres undefined),-38.5,135.5*,-8.4,-0.2,-3.9
COc1ccc(-c2cc(C(=O)Nc3nc4c(C)cccc4s3)c3ccccc3n2)cc1OC,-41.8,133.6*,-10.5,0.2,8.6
NNC(=O)c1cccc(COc2ccc3c(c2)CCC3)c1,95.0*,18.6,1.8,.,59.7*
CCN1CCN(Cc2ccc(NC(=O)Nc3ccc(OC)cc3)cc2)CC1,-11.8,108.8,3.2,76.6*,-20.3
c1ccc(-c2nc3ccccc3o2)nc1,6.4,98.1,-1.2,2.0,-27.7
Cc1cc(NC(=O)c2ccc(C)s2)n(-c2ccccc2)n1,-2.0,100.4,-2.8,-0.7,-6.5
O=S1(=O)C=C(Sc2nc3ccccc3s2)c2ccccc21,-33.1,134.5*,-2.0,0.9,6.9
CCCCOc1ccc(C(=O)NC)cc1,4.6,98.7,-1.0,-0.2,-2.3
CCn1c(N)nc2ccccc21,-9.1,114.5,0.3,0.7,-0.3
SMILES,STAT3 blocker,STAT3 act,TNF necrop inh,zVAD death inh,STAT1 blocker
COC(=O)c1c(C)n(-c2ccc(C)cc2)c2ccc(O)cc12,5.2,101.5,-2.8,0.5,-0.9
CC(C)n1c(-c2ccco2)csc1=Nc1cccnc1,-34.4,134.8*,-4.1,-0.8,9.8
COc1ccc(NC(=O)N2CCCC2C(=O)Nc2ccc(C)c(Cl)c2)cc1 (centres undefined),3.5,99.2,0.6,0.2,1.7
COc1ccccc1N(C)S(=O)(=O)c1ccc(C(=O)OC(C)C(=O)NCc2ccc3c(c2)OCO3)cc1 (centres undefined),8.1,99.0,3.1,0.1,4.0
COc1ccc(-c2cc(-c3cc(C)ccc3O)[nH]n2)cc1,-42.1,139.6*,-13.9,8.2,-52.7
OC(c1ccccc1)c1nc2ccccc2s1 (centres undefined),-10.8,113.6,50.0*,6.2,-17.4
COc1ccc(NC(=O)/C=C/c2cc(Br)ccc2OC)cc1,5.5,104.1,-0.5,0.2,-4.4
COc1ccc(-c2cn3cc(C)ccc3n2)cc1F,87.2*,25.7,-1.6,-0.8,63.2*
O=C(NN1C(=O)C2C3CCC(O3)C2C1=O)c1ccc(Br)o1 (centres undefined),7.1,97.8,0.2,0.6,-0.4
Cc1ccc(C)c(NC(=S)c2ccc3ccccc3n2)c1,-58.3,154.5*,1.7,-0.1,-32.4
